In the library only some 29% were active in any assay of this set; here they are far more common.
CYP2C19 inhib: blockers of cytochrome P450 2C19 activity – biochemical, luminescence, ADME assay, primary screen; P33261; CYP2C19 Supersomes, luciferin-H EGE luminescence, 30 min; inhibition, % at 5 µM; 21% of 96,000 active; AID 778, 2007;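 active = CYP2C19 inhibition above a set limit at 5 µM in the primary screen, cut at about 50% in these data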;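 also: plate controls were negative control wells for no effect and 2.5 mM tranylcypromine positive control for full effect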
CYP2C9 activ: human CYP2C9 activators, primary screen, biochemical, luminescence; Cytochrome P450 2C9 (Homo sapiens), P11712; 1.4% of 96,000 active; recombinant CYP2C9, luciferin-H conversion; stronger effect = higher value; factor 1 = untreated enzyme, 0 = blocked; activation factor at 5 µM;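 active = activation factor of 2 or more for CYP2C9 at a 5 µM dose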;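 also: 0 = sulfaphenazole-blocked wells and 1 = vehicle-only wells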
Target sequence (P11712 whole entry, looked up): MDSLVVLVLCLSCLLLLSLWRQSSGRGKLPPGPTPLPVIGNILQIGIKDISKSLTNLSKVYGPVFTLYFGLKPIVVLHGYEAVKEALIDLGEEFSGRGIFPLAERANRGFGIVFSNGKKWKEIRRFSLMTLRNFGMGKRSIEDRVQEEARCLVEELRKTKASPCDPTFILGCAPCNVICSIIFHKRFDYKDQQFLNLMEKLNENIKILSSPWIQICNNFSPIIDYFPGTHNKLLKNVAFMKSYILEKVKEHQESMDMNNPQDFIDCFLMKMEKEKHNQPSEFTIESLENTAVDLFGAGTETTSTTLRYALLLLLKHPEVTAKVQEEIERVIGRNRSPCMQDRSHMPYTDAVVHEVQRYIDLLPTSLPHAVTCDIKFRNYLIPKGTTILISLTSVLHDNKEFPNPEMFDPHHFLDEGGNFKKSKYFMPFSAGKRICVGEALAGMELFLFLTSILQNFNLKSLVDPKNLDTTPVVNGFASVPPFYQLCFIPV
CYP2C9 inh: blockers of cytochrome P450 2C9 activity – biochemical, luminescence, ADME assay, primary screen; P11712; CYP2C9 Supersomes, luciferin-H conversion; inhibition, % at 5 µM; 20% of 96,000 active;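 active = blocking of liver enzyme CYP2C9 beyond about 50% at 5 µM, limit read from the data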
E coli WT exp: growth inhibitors of wild-type E. coli, primary screen, strain BW25113, expanded library, OD600; OD600 absorbance; growth inhibition, % at 100 µM; 0.15% of 98,000 active;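 active = growth inhibition above about 50% at one test dose, limit read from the data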;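 also: growth measured after 20 h incubation at 37 °C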
Ecoli tolC: growth inhibitors of E. coli tolC mutant, primary screen, strain BW25113 ΔtolC::kan, 384-well | growth inhibition, % at 10 µM (by protocol) | 2.2% of 65,000 active | OD615;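 active = growth inhibition at or above a cutoff equal to the mean over every tested compound plus 3 SD, cut at about 60% in these data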;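 also: growth measured after 20 h incubation at 37 °C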
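Test system: tolC-deleted E. coli BW25113 | Medium: LB with kanamycin 50 µg/mL | Compound dosing: Single concentration, 10 µM final per compound | Schedule: 37 °C, 20 h exposure | Measured by: OD at 615 nm | Evaluation: Percent growth inhibition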
CYP2C19 activ: human CYP2C19 activators, primary screen, biochemical, luminescence | Cytochrome P450 2C19 (Homo sapiens), P33261 | recombinant CYP2C19, luciferin-H EGE luminescence; stronger effect = higher value; 0 = fully inhibited enzyme, 1 = untreated enzyme | activation factor at 5 µM | 96,000 tested, under 10 active;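 active = activation factor of at least 2 at 5 µM in the primary screen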;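 also: 0 = wells with 2.5 mM tranylcypromine and 1 = vehicle-only wells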
Active calls of the source: *; . = no result given.

SMILES | CYP2C19 inhib | CYP2C9 activ | CYP2C9 inh | E coli WT exp | Ecoli tolC | CYP2C19 activ
COc1cccc(NC(=O)c2ccccc2-c2nc(-c3ccc(Cl)cc3)no2)c1 | 69* | 0.2 | 83* | -5 | 36 | 0.3
O=C1CC2(CON=C2c2ccc(F)cc2)C(=O)N1c1ccc(F)cc1 (stereo unspecified) | 89* | 0.5 | 51* | 4 | -22 | 0.1
O=C(O)C1CCC(=O)N1Cc1ccccc1Cl (stereo unspecified) | 4 | 0.9 | 11 | 5 | -16 | 1
COC(=O)Cn1c(C)nc2ccccc21 | -26 | 0.9 | 11 | 1 | . | 1.3
COc1ccc(Cc2nnc(SCC(=O)Nc3nc(C)cs3)o2)cc1 | 7 | 0.9 | 6 | 1 | -3 | 0.9
CN1CCc2c(sc3c2C(=O)NC(c2cn(Cc4ccccc4)c4ccccc24)N3)C1 (stereo unspecified) | 69* | 0.2 | 79* | 9 | 47 | 0.3
Cc1cccc(N2CCN(C(=O)C3CCCN(S(=O)(=O)c4cnc[nH]4)C3)CC2C)c1 (stereo unspecified) | . | . | . | -1 | -11 | .
Cc1cc(C)nc(SCC(=O)Nc2ccc(S(=O)(=O)N3CCCCC3)cc2)n1 | 49 | 0.2 | 75* | -6 | . | 0.5
CC(=O)Nc1cccc(C(=O)OCc2ccccc2)c1 | 98* | 1.3 | -32 | 11 | 7 | 0
Cc1cc(C)nc(SCc2nnc(SCC(=O)Nc3ccccc3C)n2Cc2ccco2)n1 | 62* | 0.3 | 70* | -3 | 0 | 0.4
C=C(C)Cn1c(N2CCC(Cc3ccccc3)CC2)nc2c1c(=O)[nH]c(=O)n2C | . | . | . | -7 | 92* | .
Clc1ccc(OCCN2CCCCC2)c(Cl)c1 | 46 | 1 | 3 | 13 | . | 0.5
CCOC(=O)C1CCN(C(=O)CSc2ccccc2)CC1 | 64* | 0.7 | 31 | 3 | -5 | 0.4
Cc1nnc(SCC(=O)N/N=C/c2cn(-c3ccccc3)nc2-c2ccccc2)n1-c1ccccc1 | 6 | 0.5 | 53* | 5 | . | 0.9
CCOC(=O)CN1C(=O)C(Sc2n[nH]c(-c3ccccc3)n2)CCc2ccccc21 (stereo unspecified) | 89* | 0.1 | 93* | 4 | . | 0.1
CC(=O)c1cccc(NC(=O)CN2C(=O)NC3(CCCCCCC3)C2=O)c1 | 8 | 0.8 | 22 | -2 | 17 | 0.9
COc1cc(OC)c(-c2nc3cnccc3n2C)cc1OC | 75* | 0.6 | 35 | 7 | -19 | 0.2
CCCSc1nc(N2CCOCC2)c2c(c1C#N)CCCC2 | 59* | 0.1 | 93* | -7 | 41 | 0.4
Nc1nc(SCC(=O)NCCCN2CCOCC2)nc2sc3c(c12)CCC3 | 5 | 1.1 | -7 | 5 | 0 | 1
CCC(c1nnnn1Cc1ccccc1)N1CCN(C(=O)c2ccco2)CC1 (stereo unspecified) | 26 | 0.8 | 16 | -6 | -3 | 0.7
O=C1N[C@@H](Cc2cnc[nH]2)C(=O)N2CCC[C@@H]12 | . | . | . | . | 15 | .
CCOc1ccc(NC(=O)C2CCCN(S(=O)(=O)c3c(C)nn(C)c3C)C2)cc1 (stereo unspecified) | -3 | 0.9 | 11 | 0 | 1 | 1
CN(CC(=O)NCc1ccco1)S(=O)(=O)c1ccc2c(c1)n(C)c(=O)c(=O)n2C | -10 | 1 | 2 | 5 | -26 | 1.1
CCOP(=O)(c1ccc(N(C)C)cc1)C(O)c1ccccc1OC (stereo unspecified) | 34 | 1.2 | -19 | -1 | -1 | 0.7
CCOCCn1c(CN2CCN(c3cccc(Cl)c3)CC2)nc2c1c(=O)n(C)c(=O)n2C | 50 | 0.2 | 80* | 10 | 11 | 0.5
SMILES | CYP2C19 inhib | CYP2C9 activ | CYP2C9 inh | E coli WT exp | Ecoli tolC | CYP2C19 activ
CN1C(=O)N(c2ccccc2)C(Nc2nncs2)C1(C)C (stereo unspecified) | -13 | 1 | 3 | 7 | 15 | 1.1
Nc1n[nH]c(-c2ccccc2)c1-c1ccccc1 | 16 | 0.9 | 10 | 7 | 16 | 0.8
COc1ccccc1OCc1ccc(C(=O)N(C)C)o1 | 20 | 1 | 4 | 2 | . | 0.8
Cc1onc(-c2ccccc2)c1C(=O)Nc1ccccc1N1CCOCC1 | 99* | 0.2 | 81* | -3 | 0 | 0
COc1ccc2[nH]c(C)c(CN3CCC(C)CC3)c(=O)c2c1 | -15 | 1.1 | -11 | 7 | -9 | 1.2
Cc1ccccc1NC(=O)CSC(N)=O | 16 | 0.9 | 7 | 7 | 0 | 0.8
O=c1cc(N2CCN(c3ccccc3)CC2)[nH]c(=O)n1Cc1ccc(F)cc1 | 1 | 0.8 | 20 | -6 | -2 | 1
